The entries come from a sample that favours hits as a whole.
CHOP inhibitor = inhibitors of CHOP promoter induction, primary screen, cell-based, unfolded protein response, luciferase reporter; inhibition, % at 10 µM; 220,000 compounds, 3.8% hits; AID 2732, 2010; CHO-K1 CHOP-promoter luciferase, tunicamycin-induced, 15-18 h;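 active = compounds that reduced the stress-induced luciferase reporter signal by more than about 70% of percent inhibition, limit read from the data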;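 note: 0% = tunicamycin plus vehicle and 100% = wells without tunicamycin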
UPR CHOP act = activators of apoptotic CHOP UPR arm, primary screen, cell-based, CHO-CHOP luciferase reporter, luminescence, uHTS; 330,000 compounds, 0.34% hits; activation, % at 10 µM; UPR activation; percent of tunicamycin response over DMSO baseline;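 active = at 10 µM dose, activation of 40% or more, normalized to positive control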;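 note: 100% = tunicamycin at 10 µg/mL and 0% = DMSO alone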
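Dosing – one dose, 10 µM in 0.5% DMSO · System – CHO-CHOP cells, stable luciferase reporter of PERK-eIF2a-CHOP signalling · Input – 500 cells/well · Control set – tunicamycin 10 µg/mL final as positive, DMSO-only wells as negative · Timing – 6 h compound treatment, 37 °C · Measure – % activation vs tunicamycin · Technique – luminescence read with Steady-Glo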
V-ATPase pHluor = regulators of yeast V-ATPase proton pumping, primary screen, pHLuorin cytosolic pH fluorescence. S. cerevisiae. 350,000 compounds, 0.37% hits. response, % at 10 µM. AID 504577, 2011; in the data active = response mostly above about 7.3%, no sharp cut-off; inactive = mostly below about 5.4%; note: actives read high
XBP1 UPR activ = activators of adaptive XBP1 UPR arm, primary screen, cell-based, CHO-XBP1 luciferase reporter, luminescence, uHTS | IRE1-XBP1 UPR activation; percent of tunicamycin response, DMSO as zero | activation, % at 20 µM | 330,000 compounds, 0.33% hits | AID 463104, 2010;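 active = versus positive control, 20 µM dose yields 30% or more activation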;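 note: 100% = tunicamycin at 10 µg/mL and 0% = DMSO only wells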
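Material: CHO cell line with stable XBP1 luciferase reporter; schedule: 16-18 h cell attachment at 37 °C, then 6 h compound exposure; signal: glow luminescence from Steady-Glo reagent; medium: serum-containing F12 medium, 10% FBS; benchmarks: tunicamycin 10 µg/mL and vehicle-only wells; read-out: percent activation relative to tunicamycin reference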
Tb MetRS inh = T. brucei MetRS inhibitors, primary screen, biochemical, luminescence; AID 624268, 2012; methionyl-tRNA synthetase (Trypanosoma brucei brucei); 360,000 compounds, 0.4% hits; purified T. brucei MetRS, ATP depletion, Kinase-Glo luminescence; inhibition, % at 11.9 µM;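 active = inhibition above a per-plate cutoff of the control wells' mean inhibition plus 3 SD, cut at about 5.5% in these data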;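 note: 0% = DMSO wells median and 100% = median of wells with control inhibitor compound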
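Material: T. brucei methionyl-tRNA synthetase, purified; reagent: substrates ATP, L-methionine and bulk Escherichia coli tRNA; dosing: 11.9 µM single point; timing: 15 min plus 2 h at 25 °C; detection: luminescence of leftover ATP; evaluation: % inhibition; control set: DMSO-only wells as low control; replicates: singlicate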
XBP1 UPR conf = IRE1-XBP1 UPR arm activators, confirmation, cell-based, CHO-XBP1 luciferase reporter, luminescence, single concentration. shares compounds with XBP1 UPR activ. activation, % at 20 µM. 1,000 compounds, 63% hits;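 active = reporter signal at least 30% of the positive control's activation in two or more of four replicate wells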;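 note: plate controls were DMSO negative control for no effect and tunicamycin 10 µg/mL positive control for full effect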
* hit, by the source's call; . = not tested or not shown.

SMILES	CHOP inhibitor	UPR CHOP act	V-ATPase pHluor	XBP1 UPR activ	Tb MetRS inh	XBP1 UPR conf
CCOC(=O)C1(CCCc2ccccc2)CCN(C(=O)c2n[nH]c(CC)c2C)CC1	.	.	.	.	0	.
C[C@H]1CN([C@@H](C)CO)S(=O)(=O)c2ccc(Br)cc2O[C@@H]1CN(C)Cc1cccc(F)c1	.	.	-1	.	-1	.
Cc1cc(C)c2c(n1)sc1c(-c3ccccc3)c(C#N)c(N)nc12	51	27	-24	91*	0	48*
O=C(O)Cc1cn(-c2ccccc2)nc1-c1ccccc1	7	0	3	-2	0	.
COc1ccc(NC(=O)CNc2ccccc2C(C)=O)cc1S(=O)(=O)N1CCOCC1	.	0	1	0	0	.
O=C(CSc1ccc2ccccc2c1)NC1CCCc2ccccc21 (stereo not drawn)	26	-2	2	-2	0	.
Cc1ccc(-c2cc(-c3ccccc3)c(C#N)c(Br)n2)cc1	29	0	1	-3	0	.
Cn1nnnc1Sc1ncnc2scc(-c3ccc(Cl)cc3)c12	.	1	0	46*	0	113*
Cc1cc(C)c2c(CCl)cc(=O)oc2c1	-29	32	2	41*	-1	38*
CCOC(=O)c1ccc(N2C(=O)CC(N3CCN(Cc4ccccc4)CC3)C2=O)cc1 (stereo not drawn)	1	-1	6	6	-1	.
S=C1SCN(Cc2ccccc2)CN1Cc1ccccc1	.	2	2	-4	-1	.
COc1ccc(-c2oc(NC(=O)CSc3ncn[nH]3)c(C#N)c2-c2ccc(OC)cc2)cc1	60	-1	-3	-3	0	.
O=C(OCC(=O)N1CCCc2ccccc21)c1cccc(S(=O)(=O)N2CCc3ccccc32)c1	18	1	-3	5	0	.
CCC(=O)Nc1ccc(-c2cc(-c3ccccc3)nc(-c3ccc(NC(=O)CC)cc3)n2)cc1	10	3	-3	82*	0	92*
O=C(Oc1ccc(F)cc1C(=O)/C=C/c1cccs1)c1cccc([N+](=O)[O-])c1	-36	8	6	38*	1	83*
COc1cccc(Cn2cnc(-c3ccccc3OC)c2C2CC2)c1	.	.	.	.	-1	.
Clc1ccc(Nc2ncnc3c2cnn3-c2ccccc2)cc1	21	6	-1	7	1	.
CCOc1ccc(NC(=O)C2C3CCC4C(CCC32)C4(Cl)Cl)cc1 (stereo not drawn)	-20	-3	-4	-2	-1	.
COC(=O)c1ccc(CSc2nc3ccccc3c(=O)n2-c2ccccc2)o1	30	-2	4	35*	0	12
CC(CN1CCCCC1)OC(=O)c1ccc(Cl)cc1 (stereo not drawn)	9	-1	-1	35*	0	1
CC1CCc2c(sc(NC(=O)CCc3nc4ccccc4c(=O)[nH]3)c2C#N)C1 (stereo not drawn)	.	21	-5	169*	0	198*
Cc1cccc(NC(=O)c2nc[nH]c2C(=O)Nc2ccccc2[N+](=O)[O-])c1	13	13	-1	30*	0	42*
Cn1nc(C(=O)Nc2ccc(S(=O)(=O)N3CCOCC3)cc2)c2ccccc2c1=O	20	0	0	-3	0	.
Clc1ccccc1-c1ccc(/C=N/Nc2nncc(-c3ccccc3)n2)o1	57	-1	-1	41*	-1	28
O=C(CSc1ccc2nnc(-c3ccc(Cl)cc3)n2n1)N1CCc2ccccc21	79*	29	4	30*	-1	-2
COc1cc(/C=C/C(=O)c2ccccc2O)cc(OC)c1OC	-101	36	4	31*	0	26
